Measurements of several laboratories.
Compare with care: the assays were run in different laboratories.
Target: Serine/threonine-protein kinase SBK1 (SBK1, Homo sapiens, UniProt Q52WX2)

Compound | effect on | action | method | concentration | measurement | value
CN1CC(Oc2cnc(C#N)cc2-c2ccn3nc(NC(=O)C4CC4)cc3c2)C1 | enzyme activity | inhibitor |  | 1 µM | inhibition | 15%
Nc1ncnc2occ(-c3ccc(NC(=O)Nc4cc(C(F)(F)F)ccc4F)cc3)c12 | cell-free assay | inhibitor |  | 20 µM | remaining signal | 6.7%
Cc1sc(C(=O)NC2COC2)cc1-n1cc(NC(=O)Nc2c(F)cccc2Cl)cn1 | enzyme activity | inhibitor |  | 10 µM | remaining activity | 87.5%
COc1cc(Cl)c(C(=O)N[C@@H](CN[C@H]2CC[C@@H](N)CC2)Cc2ccc(C#N)cc2)cc1-c1ccc(CN[C@H](C)c2ccc(C)cc2)o1 | enzyme activity | inhibitor |  | 1 µM | remaining activity | 98%
CN(c1ccnc(CNc2nc(Nc3ccc4c(c3)CC(=O)N4)ncc2C(F)(F)F)n1)S(C)(=O)=O | cell-free assay |  | competition with immobilised ligand | 1 µM | remaining binding | 34%
O=C(Nc1cnn(-c2csc(C(=O)NC3COC3)c2)c1)Nc1ccccc1Cl | enzyme activity | inhibitor |  | 5 µM | remaining activity | 99.1%
COc1ccc2c(c1)O[C@H](c1ccc(OC)c(OC)c1)C[C@@H]2NC(=O)C1(c2ccc3c(c2)OC(F)(F)O3)CC1 | cell-free assay |  | competition with immobilised ligand | 1 µM | remaining binding | 90%
Cc1ccc(C(=O)Nc2ccc(CN3CCN(C)CC3)c(C(F)(F)F)c2)cc1C#Cc1cnc2cccnn12 | enzyme activity | inhibitor |  | 23.5 nM | remaining activity | 80%
